In article PMC3089497 (The Journal of Biological Chemistry, 2011):
Where “and” joins values, the source holds several entries; their conditions need not be identical. Equal entries are not always repeated. Where two headings read alike, the source gives them in different places. One block for each molecule: values may come before it. Peptide text beside a SMILES is read from it. * marks the point of attachment. Cbz = O=C(OCc1ccccc1)*

Legend:
p97 ATPase = p97 ATPase (Mus musculus, UniProt Q01853); test: p97 ATPase assay; assay type: biochemical
Ub^G76V-GFP [1] = test: cells; assay type: cell-based, human; conditions: for IC50: Homo sapiens, read-out: IC50 Ub^G76V-GFP
ODD-Luc [2] = test: ODD-Luc reporter degradation assay; assay type: cell-based, human; conditions: for IC50: Homo sapiens, read-out: IC50 ODD-Luc
Ub^G76V-GFP [3] = test: Ub^G76V-GFP reporter accumulation assay; assay type: cell-based, human; conditions: for Score in Ub^G76V-GFP accumulation screen: rescreen of 160 kinase inhibitors
Method in brief: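 Dual-reporter HeLa cells expressing UbG76V-GFP were seeded at 5000 per well and grown 16 h. They were exposed to DMSO, MG132 or test compound in modified DMEM (no phenol red, folic acid, riboflavin or vitamin B12) for 2–3 h. Two GFP images per well (100-ms exposure) were taken by automated microscopy. Mean GFP intensity per cell area was averaged over about 500 cells, background-corrected using reporter-free cells, and normalized to DMSO-treated cells.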

Luc-ODC [4] = test: Luc-ODC reporter degradation assay; assay type: cell-based, human; conditions: for IC50: Homo sapiens, read-out: IC50 Luc-ODC
C522A-p97 = C522A-p97 (Mus musculus, UniProt Q01853, C522A); test: In vitro ATPase assay of C522A-p97; assay type: biochemical; conditions: compared with wild-type p97
Method in brief: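 The C522A p97 mutant was made by site-directed mutagenesis of the wild-type p97 plasmid. It was assayed for in vitro ATPase activity beside wild-type p97, and inhibition was read from titration curves of test compound.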

TCRα-GFP = test: ERAD reporter TCRα-GFP degradation in HEK293 cells; assay type: cell-based, human; conditions: 5 or 10 μM, 2 h CHX chase
Method in brief: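 HEK293 cells stably expressing the ERAD reporter TCRα-GFP were pretreated with MG132 and washed. They were then incubated with CHX plus test compound for 2 h before harvest, and reporter levels were assessed by immunoblotting.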

ODD-Luc [5] = test: ODD-Luc reporter accumulation assay; assay type: cell-based, human; conditions: 7.5 μM for 2 h, relative to DMSO
Method in brief: (§1)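 HeLa cells stably expressing UbG76V-GFP were lentivirally transduced with ODD-Luc or Luc-ODC and kept under puromycin (2.5 μg/ml). Cells were seeded at 5000 per well and grown 16 h. They were treated 2–3 h in modified DMEM (no phenol red, folic acid, riboflavin or vitamin B12) containing DMSO, MG132 or test compound. d-Luciferin (1 mg/ml in PBS, stock) was added, followed by 5 min shaking at room temperature. Luminescence was read with […] integration and normalized to DMSO.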

Luc-ODC [6] = test: Luc-ODC reporter accumulation assay; assay type: cell-based, human; conditions: 30 μM for 2.5 h, relative to DMSO
Method in brief: as §1

[7] = read-out: IC50 p97 ATPase, in vitro, WT p97, triplicate, ± S.D.
[8] = IC50 p97 ATPase, in vitro, WT p97, triplicate, ± S.D.

p97 ATPase, sequence (Q01853 whole entry): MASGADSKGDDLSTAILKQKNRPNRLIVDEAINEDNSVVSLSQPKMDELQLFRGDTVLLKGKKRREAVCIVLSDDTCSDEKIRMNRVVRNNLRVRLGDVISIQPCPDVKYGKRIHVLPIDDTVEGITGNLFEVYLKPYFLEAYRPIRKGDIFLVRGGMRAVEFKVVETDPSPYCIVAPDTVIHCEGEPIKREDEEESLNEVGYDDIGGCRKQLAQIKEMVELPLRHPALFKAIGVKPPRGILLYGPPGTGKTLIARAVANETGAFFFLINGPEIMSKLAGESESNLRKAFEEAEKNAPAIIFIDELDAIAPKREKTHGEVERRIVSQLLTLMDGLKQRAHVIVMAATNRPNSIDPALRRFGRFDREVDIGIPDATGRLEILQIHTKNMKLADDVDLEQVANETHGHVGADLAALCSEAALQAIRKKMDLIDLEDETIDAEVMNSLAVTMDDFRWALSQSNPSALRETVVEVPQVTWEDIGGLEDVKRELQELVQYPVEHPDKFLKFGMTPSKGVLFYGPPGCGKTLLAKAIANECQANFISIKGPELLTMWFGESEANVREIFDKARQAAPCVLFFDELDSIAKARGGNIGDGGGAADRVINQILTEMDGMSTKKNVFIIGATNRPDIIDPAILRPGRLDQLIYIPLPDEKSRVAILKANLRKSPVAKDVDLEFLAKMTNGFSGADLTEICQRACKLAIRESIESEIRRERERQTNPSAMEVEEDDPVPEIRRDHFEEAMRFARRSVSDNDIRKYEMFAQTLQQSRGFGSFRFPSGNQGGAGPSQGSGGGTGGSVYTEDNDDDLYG
C522A-p97, sequence (Q01853 whole entry C522A): as the sequence (Q01853 whole entry) above, with C522A counted along it

IC50 (p97 ATPase; [7]): 12 ± 5 µM
Structure (SMILES): CC[n+]1c(/C=C/N(C)c2ccccc2)n(-c2ccccc2)c2ccc(-c3nc4ccccc4s3)cc21 [Compound 1, Akt inhibitor IV]

Structure (SMILES): O=c1[nH]c2ccccc2n1C1CCN(Cc2ccc(-c3nc4cc5[nH]cnc5cc4nc3-c3ccccc3)cc2)CC1 [Compound 2, Akt inhibitor VIII]
IC50 (p97 ATPase; [7]): 43 ± 4 µM

IC50 (p97 ATPase): > 50 µM
IC50 (Ub^G76V-GFP [1]): 16 ± 9 µM
IC50 (ODD-Luc [2]): 14 ± 11 µM
IC50 (Luc-ODC [4]): 11 ± 5 µM
Structure (SMILES): CCN(CC)CCCCN1c2ccccc2Oc2ccc(Cl)cc21 [Compound 3, Akt inhibitor X]
Score in Ub^G76V-GFP accumulation screen (Ub^G76V-GFP [3]): did not score as positives

IC50 (p97 ATPase; [7]): > 50 µM
Structure (SMILES): O=C1c2ccccc2-c2nc3nnnn3nc21 [Compound 4, PDK1/Akt/Flt]

Structure (SMILES): COc1ccc2c(c[n+](C)c3c4cc5c(cc4ccc23)OCO5)c1OC [Compound 5, Chelerythrine chloride]
IC50 (p97 ATPase; [8]): 24 ± 11 µM
IC50 (Ub^G76V-GFP [1]): 2.2 ± 1 µM
IC50 (ODD-Luc [2]): 3.4 ± 0.2 µM
IC50 (Luc-ODC [4]): 1.9 ± 0.7 µM

Structure (SMILES): CO[C@H]1[C@@H](OC)C[C@H](C)[C@@H](OC)C2=CC(=O)C=C(NC(=O)/C(C)=C/C=C\[C@H](OC)[C@@H](OC(N)=O)/C(C)=C/[C@@H]1C)C2=O [Compound 6, Herbimycin A, Streptomyces sp.]
IC50 (p97 ATPase; [8]): > 50 µM
IC50 (Ub^G76V-GFP [1]): 2.8 ± 1.6 µM
IC50 (ODD-Luc [2]): 5 ± 2 µM
Effect on Luc-ODC degradation (in words) (Luc-ODC [4]): very little activity
IC50 (Luc-ODC [4]): > 30 µM

Structure (SMILES): O=[N+]([O-])C=Cc1ccc2c(c1)OCO2 [Compound 7, 3,4-methylenedioxy-β-nitrostyrene]
IC50 (p97 ATPase; [8]): ≤ 10 µM and 1.7 µM
Activity toward C522A-p97 ATPase (in words) (C522A-p97): poor activity
Stabilization of Ub^G76V-GFP (Ub^G76V-GFP [1]; 1.7 μM): 2 fold
Stabilization of Ub^G76V-GFP (in words) (Ub^G76V-GFP [1]; 7.5 μM): almost complete stabilization
IC50 (Ub^G76V-GFP [1]): 1.6 ± 0.4 µM
IC50 for p97-dependent versus p97-independent reporters (Ub^G76V-GFP [1]; fold lower, Ub^G76V-GFP vs ODD-Luc): 3.5 fold
IC50 (ODD-Luc [2]): 5.9 ± 1.5 µM
Accumulation of Ub^G76V-GFP (Ub^G76V-GFP [3]; 7.5 or 30 μM, 3 h): < 2 fold
Score in Ub^G76V-GFP accumulation screen (Ub^G76V-GFP [3]): did not score as positives
Effect on Luc-ODC degradation (in words) (Luc-ODC [4]): very little activity
IC50 (Luc-ODC [4]): > 30 µM
Degradation of TCRα-GFP (TCRα-GFP): potently blocked

Structure (SMILES): CN[C@@H]1C[C@H]2O[C@@](C)([C@@H]1OC)n1c3ccccc3c3c4c(c5c6ccccc6n2c5c31)C(=O)NC4 [Compound 8, Staurosporine, Streptomyces sp.]
IC50 (p97 ATPase; [7]): > 50 µM

IC50 (p97 ATPase; [7]): 12 ± 1 µM
Structure (SMILES): Cc1ccc(S(=O)(=O)/C=C/C#N)cc1 [Compound 9, BAY 11-7082]

Structure (SMILES): CCn1cnc2c(Nc3cccc(Cl)c3)nc(N[C@@H]3CCCC[C@@H]3N)nc21 [Compound 10, Cdk1 Inhibitor, CGP74514A]
IC50 (p97 ATPase; [7]): 17 ± 3 µM

IC50 (p97 ATPase; [7]): 13 ± 0.5 µM
Structure (SMILES): Cc1ccc(NC2=CC(=O)c3sc(C)nc3C2=O)cc1 [Compound 11, Cdk4 inhibitor III]

Structure (SMILES): O=C1c2ccccc2-[n+]2ccc3c([nH]c4ccccc43)c21 [Compound 12, Fascaplysin]
IC50 (p97 ATPase; [8]): > 50 µM
IC50 (Ub^G76V-GFP [1]): 0.9 ± 0.1 µM
IC50 (ODD-Luc [2]): 6.9 ± 1.9 µM
Effect on Luc-ODC degradation (in words) (Luc-ODC [4]): very little activity
IC50 (Luc-ODC [4]): > 30 µM

IC50 (p97 ATPase; [7]): > 50 µM
Structure (SMILES): Cn1nc2c3c(cccc31)C(=O)c1ccccc1-2 [Compound 14, JNK inhibitor, negative control]

Structure (SMILES): COC(=O)[C@@]1(O)C[C@H]2O[C@]1(C)n1c3ccccc3c3c4c(c5c6ccccc6n2c5c31)C(=O)NC4 [Compound 15, K-252a, Nocardiopsis sp.]
IC50 (p97 ATPase; [7]): 26 ± 2 µM

IC50 (p97 ATPase; [7]): > 50 µM
Structure (SMILES): O=C1NC(=O)c2cc(Nc3ccc(F)cc3)c(Nc3ccc(F)cc3)cc21 [Compound 16, PKCbII/EGFR inhibitor]

IC50 (p97 ATPase; [7]): > 50 µM
Structure (SMILES): N#Cc1cnc2cnc(NCc3cccnc3)cc2c1Nc1ccc(F)c(Cl)c1 [Compound 17, Tpl2 kinase inhibitor]

Structure (SMILES): O=C(O)C=Cc1ccc2c(c1)OCO2 [Compound 18, 3,4-Methylenedioxycinnamic acid]
Effect on Ub^G76V-GFP degradation (in words) (Ub^G76V-GFP [1]): greatly diminished activity

IC50 with Luc-ODC reporter relative to Ub^G76V-GFP and ODD-Luc reporters (Luc-ODC [4]; fold higher): ~3 fold
Structure (SMILES): CC(C)C[C@@H](C=O)NC(=O)[C@H](CC(C)C)NC(=O)[C@H](CC(C)C)NC(=O)OCc1ccccc1 [MG132] (Cbz-Leu-Leu-Leu-aldehyde)
Ub^G76V-GFP reporter accumulation (Ub^G76V-GFP [3]; 7.5 μM for 2 h, relative to DMSO): ~20 fold
ODD-Luc reporter accumulation (ODD-Luc [5]): ~20 fold
Luc-ODC reporter accumulation (Luc-ODC [6]): 1.6 fold

Effect on ODD-Luc degradation (in words) (ODD-Luc [2]): strong stabilization
Effect on Luc-ODC degradation (in words) (Luc-ODC [4]): had no effect
Structure (SMILES): NS(=O)(=O)OC[C@@H]1C[C@@H](n2ccc3c(N[C@H]4CCc5ccccc54)ncnc32)C[C@@H]1O [MLN4924]
Effect on Ub^G76V-GFP degradation (in words) (Ub^G76V-GFP [1]): had no effect
